Values after ≈ are worked out from the molar mass of the structure shown. A value given as a limit tells only on which side of the number the result lay.

What all share (type): functional
Assay [1] deals with Enterococcus faecalis. The assay can be described thus: Evaluated for its antibacterial activity against Enterococcus faecalis 18513. The method in brief: (§1)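 Broth microdilution in AOAC broth with 4% dextrose, with compounds at 0.125-64 µg/mL. Inoculum was a 1:50 dilution of an overnight culture. Incubation at 37 °C with 8-10% CO₂ for about 20 h. MIC read as the first concentration showing no visible growth.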

In assay [2] the test system is Enterococcus faecium. As to the kind of experiment: Evaluated for its antibacterial activity against Enterococcus faecium L4001. In outline: as §1
In assay [3] the test system is Staphylococcus epidermidis. As to the kind of experiment: Evaluated for its antibacteria activity against Staphylococcus epidermidis 18570. The method in brief: (§2)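 Broth microdilution in AOAC broth with 4% dextrose. Compounds tested over 0.125-64 µg/mL. Wells inoculated with a 1:500 dilution of an overnight culture. Plates incubated at 37 °C under 8-10% CO₂ and read after about 20 h. MIC taken as the first concentration with no visible growth.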

Assay [4] has as its system Streptococcus pneumoniae. The assay can be described thus: Evaluated for its antibacterial activity against Streptococcus pneumoniae G9a. In outline:
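For S. pneumoniae, microdilution used BHI broth diluted 1:10 with 10% bovine serum, and compounds at 0.125-64 µg/mL. Wells received a 1:50 dilution of an overnight culture. Plates were kept at 37 °C in 8-10% CO₂ and read after about 20 h. MIC was the lowest concentration without visible growth.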

Assay [5] deals with Staphylococcus aureus. The assay can be described thus: Evaluated for its antibacterial activity against Staphylococcus aureus 133. The method in brief:
as §2

The subject of assay [6] is Streptococcus pyogenes. As to the kind of experiment: Evaluated for its antibacterial activity against Str. Pyogenes wacker. The method in brief:
as §1

Assay [7] has as its system Escherichia coli. As to the kind of experiment: Evaluated for its inhibitory activity against prokaryotic translation by using Escherichia coli transcription-translation assay. The method in brief:
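Coupled E. coli transcription-translation system with a luciferase reporter; inhibition of bacterial translation measured by luminescence read-out.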

The subject of assay [8] is Staphylococcus aureus. As to the kind of experiment: Evaluated for its antibacteria activity against Staphylococcus aureus. The method in brief: as §2

With `CN(C(=O)C[C@@H](N)CCCN=C(N)N)C1CN=C(NC(N)=O)NC1=O` (stereo not given in full), the MIC was greater than 16 µg/mL in assay [1]; 2 µg/mL (≈ 5.63 µM) in assay [2]; 0.25 µg/mL (≈ 0.703 µM) in assay [3]; 16 µg/mL (≈ 45 µM) in assay [4]; 0.25 µg/mL (≈ 0.703 µM) in assay [5]; 8 µg/mL (≈ 22.5 µM) in assay [6].

Turning to `CC(C)/N=C(/N)NCCC[C@H](N)CC(=O)N(C)C1CN=C(NC(N)=O)NC1=O` (stereo not given in full), inhibition in assay [7] was half-maximal at 12500 nM (IC50). In addition, in assay [5], the MIC was 12.5 µg/mL (≈ 31.4 µM).

In assay [7], `CC/N=C(/N)NCCC[C@H](N)CC(=O)N(C)C1CN=C(NC(N)=O)NC1=O` (stereo not given in full) showed an IC50 of 12500 nM. In assay [5], the MIC came to 6.3 µg/mL (≈ 16.4 µM).

`CC(C)C(=N)NCCC[C@H](N)CC(=O)N(C)C1CN=C(NC(N)=O)NC1=O` (stereo not given in full) showed a minimal inhibitory concentration (MIC) in assay [5] of 3.2 µg/mL (≈ 8.37 µM).

With `CN(CCC[C@H](N)CC(=O)N(C)C1CN=C(NC(N)=O)NC1=O)C(=N)N` (stereo not given in full), inhibition in assay [7] was half-maximal at 60 nM (IC50). Further, the MIC in assay [1] is 64 µg/mL (≈ 173 µM); in assay [2] it was 2 µg/mL (≈ 5.41 µM); in assay [3], 0.12 µg/mL (≈ 0.325 µM); in assay [4], 4 µg/mL (≈ 10.8 µM); in assay [5] it was 0.025 µg/mL (≈ 0.0677 µM); in assay [6] it was 0.5 µg/mL (≈ 1.35 µM).

`C/C(N)=N/CCC[C@H](N)CC(=O)N(C)C1CN=C(NC(N)=O)NC1=O` (stereo not given in full) gave a half-inhibitory concentration (IC50) in assay [7] of 100 nM. Further, the MIC in assay [1] is greater than 64 µg/mL; in assay [2], 16 µg/mL (≈ 45.1 µM); in assay [3], 0.2 µg/mL (≈ 0.564 µM); in assay [8] it was 0.2 µg/mL (≈ 0.564 µM); in assay [4], 16 µg/mL (≈ 45.1 µM); in assay [5], 0.2 µg/mL (≈ 0.564 µM). In assay [6], this compound yielded a minimal inhibitory concentration (MIC) of 1 µg/mL (≈ 2.82 µM).

Take `C/N=C(/N)NCCC[C@H](N)CC(=O)N(C)C1CN=C(NC(N)=O)NC1=O` (stereo not given in full): the IC50 in assay [7] was determined as 500 nM. Besides, the MIC in assay [1] came to 64 µg/mL (≈ 173 µM); in assay [2], 16 µg/mL (≈ 43.3 µM); in assay [3] it was 0.13 µg/mL (≈ 0.352 µM); in assay [4], 16 µg/mL (≈ 43.3 µM); in assay [5] it was 0.8 µg/mL (≈ 2.17 µM); in assay [6], 4 µg/mL (≈ 10.8 µM).

In assay [7], `C/N=C(/N)N(C)CCC[C@H](N)CC(=O)N(C)C1CN=C(NC(N)=O)NC1=O.Cl.Cl` (stereo not given in full) returned an IC50 of 400 nM. Also, the minimum inhibitory concentration (MIC) was greater than 64 µg/mL in assay [1]; 8 µg/mL in assay [2]; 0.5 µg/mL in assay [3]; 32 µg/mL in assay [4]; 0.4 µg/mL in assay [5]; 8 µg/mL in assay [6].

As a reminder, the MIC is the least concentration at which growth counts as inhibited. The low end stands for inhibition by little substance, the high end for a need for much substance. What is called IC50 is the concentration that gives 50% inhibition.
